Assay results as given in ChEMBL document CHEMBL3351568, “2-Aminobenzoxazole ligands of the hepatitis C virus internal ribosome entry site” (Bioorg Med Chem Lett, 2014).

Target: Internal ribosome entry site (IRES)
Assay: Binding affinity to HCV cyanine dye-labeled IRES subdomain 2a RNA by FRET assay in presence of tRNA
Parameters: species or system Hepacivirus hominis
Summary of the method: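 IRES subdomain IIa RNA target binding by FRET, following a previously described method. Compounds were titrated in triplicate experiments, and the data were averaged. EC50 came from fitting a single-site binding dose-response curve to the averaged data.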

| SMILES | EC50 [µM] |
| --- | --- |
| CN(C)CCCNc1nc2ccc(N)cc2o1 | 120 |
| CN(C)CCCNc1nc2cc(N)ccc2o1 | 52 |
| Nc1ccc2nc(NCCCN3CCCCC3)oc2c1 | 47 |
| Nc1ccc2nc(NCCCN3CCOCC3)oc2c1 | 43 |
| CN(C)CCNc1nc2ccc(N)cc2o1 | 500 |
| Nc1ccc2nc(NCCN3CCCCC3)oc2c1 | 88 |
| CN(C)CCCNc1nc2cccc(N)c2o1 | 31 |
| CN(C)CCCNc1nc2ccccc2o1 | 110 |
| CN(C)CCCNc1ccc2nc(N)oc2c1 | 25 |
| Nc1nc2ccc(Nc3ccccc3)cc2o1 | 90 |
| Nc1nc2ccc(NCc3ccccc3)cc2o1 | 27 |
| CN(C)CCN(C)Cc1cccc2nc(N)oc12 | 190 |
| CN(CCC(=O)N(C)C)Cc1cccc2nc(N)oc12 | 600 |
| CN(C)CCCNc1ccc2nc(NCCCN(C)C)oc2c1 | 63 |
